Experimental data published in PMC10651775 (Blood, 2022).
Structures can show the parent of a compound that is named as a salt. Where two headings read alike, the source gives them in different places.

Key:
patients with R/R ATL [1] = test: Phase 2 trial of valemetostat: investigator-assessed response; assay type: in vivo, human; details: 7/25 (CR plus CRu)
In short: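 Investigator-assessed response in patients given ≥1 dose of oral test compound, 200 mg once daily, fasting, 28-day cycles. Nodal/extranodal lesions were measured by CT as sums of products of greatest diameters, skin by visual review and modified severity-weighted assessment tool, and blood by white cell, lymphocyte and abnormal lymphocyte counts. ORR was the proportion with best response CR, CRu or PR, with a Clopper-Pearson 90% CI.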

patients with R/R ATL [2] = assay type: in vivo, human; details: for CR / CRu / ORR / PD / PR: IEAC best response
In short: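 Adults with R/R ATL (acute, lymphoma or unfavourable chronic type) took oral test compound (EZH1/EZH2 inhibitor) 200 mg once daily, fasting, in continuous 28-day cycles until progression or unacceptable toxicity; 50 mg if on strong CYP3A plus P-gp inhibitors. An independent committee assessed response at week 4, then every 8 weeks, then every 12 weeks after week 48, using modified ATL criteria without the ≥4-week persistence requirement.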

[3] = ATL subtype Unfavorable chronic, N=3
[4] = Disease site Nodal or extranodal lesions, N=20
[5] = Disease site Peripheral blood, N=9
[6] = Disease status Refractory, N=11
[7] = Prior lenalidomide treatment No, N=17
[8] = Prior lenalidomide treatment Yes, N=8
[9] = Prior mogamulizumab treatment No, N=1
[10] = Prior mogamulizumab treatment Yes, N=24

SMILES: Cc1cc(C)c(CNC(=O)c2cc(Cl)c3c(c2C)O[C@@](C)([C@H]2CC[C@H](N(C)C)CC2)O3)c(=O)[nH]1 [valemetostat, Valemetostat tosylate]
- investigator-assessed CR rate (patients with R/R ATL [1]): 28.0%
- ORR in nodal or extranodal lesions (patients with R/R ATL [2]; IEAC): 50%
- CR (patients with R/R ATL [2]; ATL subtype Acute, N=16): 5 (31.3) n (%)
- CRu (patients with R/R ATL [2]; ATL subtype Acute, N=16): 0 n (%)
- ORR (patients with R/R ATL [2]; ATL subtype Acute, N=16): 10 (62.5) n (%)
- PD (patients with R/R ATL [2]; ATL subtype Acute, N=16): 2 (12.5) n (%)
- PR (patients with R/R ATL [2]; ATL subtype Acute, N=16): 5 (31.3) n (%)
- CR (patients with R/R ATL [2]; ATL subtype Lymphoma, N=6): 0 n (%)
- CRu (patients with R/R ATL [2]; ATL subtype Lymphoma, N=6): 0 n (%)
- ORR (patients with R/R ATL [2]; ATL subtype Lymphoma, N=6): 1 (16.7) n (%)
- PD (patients with R/R ATL [2]; ATL subtype Lymphoma, N=6): 0 n (%)
- PR (patients with R/R ATL [2]; ATL subtype Lymphoma, N=6): 1 (16.7) n (%)
- CR (patients with R/R ATL [2]; [3]): 0 n (%)
- CRu (patients with R/R ATL [2]; [3]): 0 n (%)
- ORR (patients with R/R ATL [2]; [3]): 1 (33.3) n (%)
- PD (patients with R/R ATL [2]; [3]): 1 (33.3) n (%)
- PR (patients with R/R ATL [2]; [3]): 1 (33.3) n (%)
- CR (patients with R/R ATL [2]; All patients, N=25): 5 (20.0) n (%)
- CRu (patients with R/R ATL [2]; All patients, N=25): 0 n (%)
- ORR (patients with R/R ATL [2]; All patients, N=25): 12 (48.0) n (%)
- PD (patients with R/R ATL [2]; All patients, N=25): 3 (12.0) n (%)
- PR (patients with R/R ATL [2]; All patients, N=25): 7 (28.0) n (%)
- CR (patients with R/R ATL [2]; [4]): 6 (30.0) n (%)
- CRu (patients with R/R ATL [2]; [4]): 2 (10.0) n (%)
- ORR (patients with R/R ATL [2]; [4]): 10 (50.0) n (%)
- PD (patients with R/R ATL [2]; [4]): 3 (15.0) n (%)
- PR (patients with R/R ATL [2]; [4]): 2 (10.0) n (%)
- CR (patients with R/R ATL [2]; [5]): 2 (22.2) n (%)
- ORR (patients with R/R ATL [2]; [5]): 8 (88.9) n (%)
- PD (patients with R/R ATL [2]; [5]): 0 n (%)
- PR (patients with R/R ATL [2]; [5]): 6 (66.7) n (%)
- CR (patients with R/R ATL [2]; Disease site Skin lesions, N=7): 1 (14.3) n (%)
- PD (patients with R/R ATL [2]; Disease site Skin lesions, N=7): 0 n (%)
- PR (patients with R/R ATL [2]; Disease site Skin lesions, N=7): 2 (28.6) n (%)
- CR (patients with R/R ATL [2]; Disease status Recurrent, N=6): 1 (16.7) n (%)
- CRu (patients with R/R ATL [2]; Disease status Recurrent, N=6): 0 n (%)
- ORR (patients with R/R ATL [2]; Disease status Recurrent, N=6): 4 (66.7) n (%)
- PD (patients with R/R ATL [2]; Disease status Recurrent, N=6): 0 n (%)
- PR (patients with R/R ATL [2]; Disease status Recurrent, N=6): 3 (50.0) n (%)
- CR (patients with R/R ATL [2]; [6]): 3 (27.3) n (%)
- CRu (patients with R/R ATL [2]; [6]): 0 n (%)
- ORR (patients with R/R ATL [2]; [6]): 5 (45.5) n (%)
- PD (patients with R/R ATL [2]; [6]): 2 (18.2) n (%)
- PR (patients with R/R ATL [2]; [6]): 2 (18.2) n (%)
- CR (patients with R/R ATL [2]; Disease status Relapsed, N=8): 1 (12.5) n (%)
- CRu (patients with R/R ATL [2]; Disease status Relapsed, N=8): 0 n (%)
- ORR (patients with R/R ATL [2]; Disease status Relapsed, N=8): 3 (37.5) n (%)
- PD (patients with R/R ATL [2]; Disease status Relapsed, N=8): 1 (12.5) n (%)
- PR (patients with R/R ATL [2]; Disease status Relapsed, N=8): 2 (25.0) n (%)
- CR (patients with R/R ATL [2]; [7]): 5 (29.4) n (%)
- CRu (patients with R/R ATL [2]; [7]): 0 n (%)
- ORR (patients with R/R ATL [2]; [7]): 8 (47.1) n (%)
- PD (patients with R/R ATL [2]; [7]): 2 (11.8) n (%)
- PR (patients with R/R ATL [2]; [7]): 3 (17.6) n (%)
- CR (patients with R/R ATL [2]; [8]): 0 n (%)
- CRu (patients with R/R ATL [2]; [8]): 0 n (%)
- ORR (patients with R/R ATL [2]; [8]): 4 (50.0) n (%)
- PD (patients with R/R ATL [2]; [8]): 1 (12.5) n (%)
- PR (patients with R/R ATL [2]; [8]): 4 (50.0) n (%)
- CR (patients with R/R ATL [2]; [9]): 1 (100.0) n (%)
- CRu (patients with R/R ATL [2]; [9]): 0 n (%)
- ORR (patients with R/R ATL [2]; [9]): 1 (100.0) n (%)
- PD (patients with R/R ATL [2]; [9]): 0 n (%)
- PR (patients with R/R ATL [2]; [9]): 0 n (%)
- CR (patients with R/R ATL [2]; [10]): 4 (16.7) n (%)
- CRu (patients with R/R ATL [2]; [10]): 0 n (%)
- ORR (patients with R/R ATL [2]; [10]): 11 (45.8) n (%)
- PD (patients with R/R ATL [2]; [10]): 3 (12.5) n (%)
- PR (patients with R/R ATL [2]; [10]): 7 (29.2) n (%)
- median TTR (time to response) (patients with R/R ATL [2]; IEAC-assessed, range 1.0-5.6 months): 1.4 months
- ORR by subtype (patients with R/R ATL [2]; IEAC, acute (10/16)): 62.5%
- CR rate (patients with R/R ATL [2]; IEAC, all patients (5/25)): 20.0%
- PR rate (patients with R/R ATL [2]; IEAC, all patients (7/25)): 28.0%
- TCR (tumor control rate) (patients with R/R ATL [2]; IEAC, best response CR, CRu, PR or SD, 95% CI 68.8-97.5): 88.0%
